Converted amounts (≈) assume the structure as drawn. The source made the active and inactive calls. No cut-off for these calls is given here.
Tests used:
Type in all cases: functional, organism-based
[1] = tested on: Meloidogyne javanica; test: Nematicidal Activity against Meloidogyne javanica (root-knot nematode) assessed as death/paralysis of nematodes at 25 to 1000 mg/l at 1 day after immersion in test solution
How it was run: (§1)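 Second-stage juveniles (J2) came from an Italian M. javanica population reared two months on tomato in a glasshouse at 25±2 °C. Solutions at double strength were mixed 1:1 with 15 J2 per well, covered, in the dark at 28 °C. Methanol was ≤1% v/v final, and water and 0.3% tween controls were run. Paralysis was scored at 10×. Five replicates per treatment, experiment done twice. Control-corrected (Schneider-Orelli) EC50 was obtained by regression.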

[2] = tested on: Meloidogyne javanica; test: Nematicidal Activity against Meloidogyne javanica (root-knot nematode) assessed as death/paralysis of nematodes at 1 hr after immersion in test solution
How it was run: (§2)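 J2 of an Italian M. javanica population reared two months on tomato in a glasshouse at 25+2 °C. Pure compounds were made up as double-strength solutions (methanol ≤1% v/v final, tween in water) and mixed 1:1 with 15 J2 per well, covered, dark, 28 °C. Paralysis was scored by microscope, 5 replicates, run twice, Schneider-Orelli corrected, EC50 by regression.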

[3] = tested on: Meloidogyne javanica; test: Nematicidal Activity against Meloidogyne javanica (root-knot nematode) assessed as death/paralysis of nematodes at 1 day after immersion in test solution; conditions: 24 h; how it was run: as §2
[4] = tested on: Meloidogyne javanica; test: Nematicidal Activity against Meloidogyne javanica (root-knot nematode) assessed as death/paralysis of nematodes at 25 to 1000 mg/l at 1 hr after immersion in test solution; how it was run: as §1

Row | SMILES | Activity [1] | EC50 [2] | EC50 [3] | Activity [4]
1 | CCCCCCCCC=O [NONANAL] | inactive | > 50 µg/mL | – | –
2 | CCCCC/C=C/C=O | – | – | > 25 µg/mL | inactive
3 | O=Cc1ccco1 [FURFURAL] | – | > 25 µg/mL | 21.8 µg/mL (≈ 227 µM) | –
4 | CCCCCCCC/C=C/C=O | – | > 25 µg/mL | > 25 µg/mL | –
5 | CCOP(=O)(SC(C)CC)N1CCSC1=O (stereo not given) [FOSTHIAZATE] | – | > 25 µg/mL | 15.9 µg/mL (≈ 56.1 µM) | –
6 | CCCCCCC=O | inactive | – | – | inactive
7 | CCCCC/C=C/C=C/C=O | – | 7.53 µg/mL (≈ 49.5 µM) | 11.7 µg/mL (≈ 76.9 µM) | –
8 | CCCCCCC/C=C/C=O [TRANS-2-DECENAL] | – | 11.8 µg/mL (≈ 76.2 µM) | 20.4 µg/mL (≈ 132 µM) | –
9 | CCCCCC=O | inactive | – | – | inactive
10 | O=Cc1ccc(CO)o1 [AES-103] | – | > 25 µg/mL | > 25 µg/mL | –

Reference: ChEMBL document CHEMBL3046908, “Nematicidal activity of (E,E)-2,4-decadienal and (E)-2-decenal from Ailanthus altissima against Meloidogyne javanica” (J Agric Food Chem, 2012)
